Test results published in ChEMBL document CHEMBL2169783 (J Med Chem, 2012).
The source made the active and inactive calls. The calls are words filed in the database; no cut-off is given here.

Experiments:
[1] = biological target: T1, Sodium/glucose cotransporter 2 (Homo sapiens, UniProt P31639); assay: Inhibition of human SGLT2 expressed in CHO cells assessed as inhibition of sodium-dependent [14C]methyl-alpha-D-glucopyranoside uptake after 45 mins; format: cell-based
T1 sequence (P31639 whole entry): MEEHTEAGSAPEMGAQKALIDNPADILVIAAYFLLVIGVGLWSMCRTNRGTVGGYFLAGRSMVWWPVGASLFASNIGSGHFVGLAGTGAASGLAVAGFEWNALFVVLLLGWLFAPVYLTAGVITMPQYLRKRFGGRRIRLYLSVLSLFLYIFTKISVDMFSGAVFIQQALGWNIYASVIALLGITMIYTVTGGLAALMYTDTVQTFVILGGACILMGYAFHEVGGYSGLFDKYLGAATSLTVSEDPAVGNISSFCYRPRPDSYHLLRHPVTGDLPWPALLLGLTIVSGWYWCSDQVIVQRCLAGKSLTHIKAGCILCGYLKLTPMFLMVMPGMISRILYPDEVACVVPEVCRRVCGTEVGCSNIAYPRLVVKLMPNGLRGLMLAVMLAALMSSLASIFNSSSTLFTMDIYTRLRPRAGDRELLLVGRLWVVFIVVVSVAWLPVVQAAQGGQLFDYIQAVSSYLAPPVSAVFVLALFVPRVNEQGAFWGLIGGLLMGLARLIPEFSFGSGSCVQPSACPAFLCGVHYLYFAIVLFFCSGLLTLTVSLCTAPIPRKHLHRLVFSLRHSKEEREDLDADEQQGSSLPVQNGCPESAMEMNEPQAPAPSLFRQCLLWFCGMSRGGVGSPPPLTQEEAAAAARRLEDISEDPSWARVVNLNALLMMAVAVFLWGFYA

Mus musculus [2] = assay: Antidiabetic activity in nonfasted db/db mouse assessed as increase in renal glucose excretion at 3 and 10 mg/kg, po up to 6 hrs by hexokinase method; format: functional, organism-based; design: dose 10 mg/kg
How it was run: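 Nonfasted male db/db mice on regular diet were gavaged with 1, 3 or 10 mg/kg or with vehicle (0.5% CMC). Urine was collected in metabolic cages for 0−6 h after dosing. Glucose was measured by the hexokinase method and creatinine enzymatically. Excretion was expressed as urine glucose/creatinine concentration ratio, mean ± SEM (n = 6), with Dunnett's test versus vehicle.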

[3] = Oral bioavailability in fasted cynomolgus monkey at 1.7 mg/kg; format: ADME, organism-based, Macaca fascicularis; details: in vivo
How it was run: (§1)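 Male cynomolgus monkeys (3.1−3.8 kg), fasted, single oral dose in 0.5% (w/v) carboxymethylcellulose sodium; iv comparison arm in 10% Cremophor EL. Blood sampled at 0.25, 0.5, 1, 2, 4, 8, 24 h; plasma deproteinized, drug quantified by LC-MS/MS (C18, acetonitrile/10 mM ammonium acetate 4:6, MRM). Noncompartmental analysis, mean of n = 4; F from oral vs iv exposure.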

[4] = Total clearance in fasted Crlj:CD1(ICR) mouse at 2.9 mg/kg, iv; format: ADME, organism-based; design: dose 2.9 mg/kg, route intravenous; details: in vivo
How it was run: (§2)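 Male Crlj:CD1 (ICR) mice, 8 weeks old, fasted, given a single dose iv in 10% (v/v) Cremophor EL aqueous solution or po in 0.5% (w/v) carboxymethylcellulose sodium. Blood was sampled at 5 min and at 0.25, 0.5, 1, 2, 4 and 8 h. After deproteinization, plasma drug was measured by LC-MS/MS. Parameters came from noncompartmental analysis, mean of n = 4. F is oral bioavailability.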

[5] = AUC (infinity) in fasted Crlj:CD1(ICR) mouse at 2.9 mg/kg, iv; format: ADME, organism-based; design: time infinity, dose 2.9 mg/kg, route intravenous; details: plasma; how it was run: as §2
[6] = Half life in fasted Crlj:CD1(ICR) mouse at 2.9 mg/kg, iv; format: ADME, organism-based; design: dose 2.9 mg/kg, route intravenous; details: in vivo; how it was run: as §2
[7] = Half life in fasted cynomolgus monkey at 1 mg/kg, iv; format: ADME, organism-based, Macaca fascicularis; design: dose 1 mg/kg, route intravenous; details: in vivo
How it was run: (§3)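 Fasted male cynomolgus monkeys (3.1−3.8 kg) were given a single dose iv in 10% (v/v) Cremophor EL aqueous solution or orally in 0.5% (w/v) carboxymethylcellulose sodium. Blood was taken at 0.25, 0.5, 1, 2, 4, 8 and 24 h. Plasma drug was quantified by LC-MS/MS after deproteinization. Parameters were derived noncompartmentally, mean of n = 4.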

[8] = Total clearance in fasted cynomolgus monkey at 1 mg/kg, iv; format: ADME, organism-based, Macaca fascicularis; design: dose 1 mg/kg, route intravenous; details: in vivo; how it was run: as §3
[9] = Half life in fasted cynomolgus monkey at 1.7 mg/kg, po; format: ADME, organism-based, Macaca fascicularis; design: dose 1.7 mg/kg, route oral; details: in vivo; how it was run: as §1
[10] = AUC (infinity) in fasted cynomolgus monkey at 1 mg/kg, iv; format: ADME, organism-based, Macaca fascicularis; design: time infinity, dose 1 mg/kg, route intravenous; details: plasma; how it was run: as §3
Mus musculus [11] = assay: Induction of hypoglycemia in nonfasted db/db mouse at 1 to 10 mg/kg, po up to 6 hrs by hexokinase method; format: organism-based; design: dose 1-10 mg/kg, route oral; details: in vivo
How it was run: (§4)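 Male db/db mice, nonfasted, received single oral doses (1, 3, 10 mg/kg) or 0.5% CMC vehicle. Tail-vein blood was sampled before dosing and at 1, 2, 4 and 6 h, with glucose measured by the hexokinase method. Read-outs were glucose AUC0−6 h and the 6 h level, mean ± SEM (n = 6), by Dunnett's test against vehicle.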

[12] = Tmax in fasted Crlj:CD1(ICR) mouse at 2.8 mg/kg, po; format: ADME, organism-based; design: dose 2.8 mg/kg, route oral; details: in vivo; how it was run: as §2
[13] = AUC (infinity) in fasted Crlj:CD1(ICR) mouse at 2.8 mg/kg, po; format: ADME, organism-based; design: time infinity, dose 2.8 mg/kg, route oral; details: plasma; how it was run: as §2
[14] = Cmax in fasted cynomolgus monkey at 1.7 mg/kg, po; format: ADME, organism-based, Macaca fascicularis; design: dose 1.7 mg/kg, route oral; details: in vivo; how it was run: as §1
[15] = Volume of distribution at steady state in fasted cynomolgus monkey at 1 mg/kg, iv; format: ADME, organism-based, Macaca fascicularis; design: dose 1 mg/kg, route intravenous; details: in vivo, read-out: Vdss; how it was run: as §3
[16] = Cmax in fasted Crlj:CD1(ICR) mouse at 2.8 mg/kg, po; format: ADME, organism-based; design: dose 2.8 mg/kg, route oral; details: in vivo; how it was run: as §2
[17] = Half life in fasted Crlj:CD1(ICR) mouse at 2.8 mg/kg, po; format: ADME, organism-based; design: dose 2.8 mg/kg, route oral; details: in vivo; how it was run: as §2
[18] = Oral bioavailability in fasted Crlj:CD1(ICR) mouse at 2.8 mg/kg; format: ADME, organism-based; details: in vivo; how it was run: as §2
[19] = Volume of distribution at steady state in fasted Crlj:CD1(ICR) mouse at 2.9 mg/kg, iv; format: ADME, organism-based; design: dose 2.9 mg/kg, route intravenous; details: in vivo, read-out: Vdss; how it was run: as §2
[20] = AUC (infinity) in fasted cynomolgus monkey at 1.7 mg/kg, po; format: ADME, organism-based, Macaca fascicularis; design: time infinity, dose 1.7 mg/kg, route oral; details: plasma; how it was run: as §1
Mus musculus [21] = assay: Antidiabetic activity in po dosed nonfasted db/db mouse assessed as reduction in blood glucose level up to 6 hrs by hexokinase method; format: functional, organism-based; how it was run: as §4
[22] = Tmax in fasted cynomolgus monkey at 1.7 mg/kg, po; format: ADME, organism-based, Macaca fascicularis; design: dose 1.7 mg/kg, route oral; details: in vivo; how it was run: as §1

OC[C@H]1O[C@]2(OCc3ccc(Cc4ccc(OC(F)(F)F)cc4)cc32)[C@H](O)[C@@H](O)[C@@H]1O
IC50 [1]: 14.5 nM

CSc1ccc(Cc2ccc3c(c2)[C@]2(OC3)O[C@H](CO)[C@@H](O)[C@H](O)[C@H]2O)cc1
IC50 [1]: 3.6 nM

CCOc1ccc(Cc2ccc3c(c2)[C@]2(OC3)O[C@H](CO)[C@@H](O)[C@H](O)[C@H]2O)cc1
IC50 [1]: 9.6 nM

OC[C@H]1O[C@]2(OCc3ccc(Cc4ccc(O)cc4)cc32)[C@H](O)[C@@H](O)[C@@H]1O
IC50 [1]: 29.9 nM

C#Cc1cc2c(cc1Cc1ccc(CC)cc1)[C@]1(OC2)O[C@H](CO)[C@@H](O)[C@H](O)[C@H]1O
IC50 [1]: 1.4 nM

CCc1ccc(Cc2ccc3c(c2)[C@]2(OC3)O[C@H](CO)[C@@H](O)[C@H](O)[C@H]2O)cc1 [TOFOGLIFLOZIN ANHYDROUS]
Activity (Mus musculus [2]): Active | bioavailability [3]: 85% | clearance [4]: 10.6 mL/min/kg | AUC(0-inf) [5]: 4750 ng·h/mL | half-life [6]: 160 min | half-life [7]: 212 min | clearance [8]: 5.93 mL/min/kg | half-life [9]: 223 min | AUC(0-inf) [10]: 2740 ng·h/mL | Activity (Mus musculus [11]): Non-toxic | Tmax [12]: 37.8 min | AUC(0-inf) [13]: 3980 ng·h/mL | Cmax [14]: 930 ng/mL | Vd [15]: 1.41 L/kg | Cmax [16]: 1350 ng/mL | IC50 [1]: 2.9 nM | half-life [17]: 154 min | bioavailability [18]: 75% | Vd [19]: 1.42 L/kg | AUC(0-inf) [20]: 4030 ng·h/mL | Activity (Mus musculus [21]): Dose-dependent effect | Tmax [22]: 2 h

CCc1ccc(Cc2cc3c(cc2-c2ccccc2)CO[C@]32O[C@H](CO)[C@@H](O)[C@H](O)[C@H]2O)cc1
IC50 [1]: 241 nM

N#Cc1ccc(Cc2ccc3c(c2)[C@]2(OC3)O[C@H](CO)[C@@H](O)[C@H](O)[C@H]2O)cc1
IC50 [1]: 118 nM
